From ChEMBL document CHEMBL3271948, “Irreversible enzyme inhibitors. 200. Active-site-directed inhibitors of deoxycytidine kinase” (J Med Chem, 1977)
In brackets after ≈: the same amount, converted by molar mass. Activity calls are given as the source filed them. No cut-off for these calls is given here.

Tests used:
[1] = target: Deoxycytidine kinase (Rattus norvegicus) (UniProt P48769); experiment: (§1) Irreversible inhibition of Walker 256 rat tumor deoxycytidine kinase by [3H]deoxycytidine binding assay
Summary of the method: (§2)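 Enzyme came from the 0–45% (NH4)2SO4 fraction of Walker 256 rat tumor, treated with 1 M HOAc. The assay contained [3H]deoxycytidine 0.025 mM, ATP 5 mM, MgCl2 5 mM and Tris pH 8.0 buffer 50 mM. Inhibitor was added in DMSO. Phosphorylated product was measured by adsorption to DEAE-cellulose filter disks. Inhibition was expressed as V0/V1, the uninhibited over the inhibited rate.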

[2] = target: Deoxycytidine kinase (Rattus norvegicus, UniProt P48769); experiment: as §1; details: read-out: I50; summary of the method: as §2
[3] = target: Deoxycytidine kinase (Rattus norvegicus) (UniProt P48769); experiment: Irreversible inhibition of Walker 256 rat tumor deoxycytidine kinase assessed as ratio of V0/V1 by [3H]deoxycytidine binding assay; summary of the method: as §2
[4] = Maximum solubility of the compound; format: physicochemical

Sequence of Deoxycytidine kinase (Rattus norvegicus) (P48769 whole entry): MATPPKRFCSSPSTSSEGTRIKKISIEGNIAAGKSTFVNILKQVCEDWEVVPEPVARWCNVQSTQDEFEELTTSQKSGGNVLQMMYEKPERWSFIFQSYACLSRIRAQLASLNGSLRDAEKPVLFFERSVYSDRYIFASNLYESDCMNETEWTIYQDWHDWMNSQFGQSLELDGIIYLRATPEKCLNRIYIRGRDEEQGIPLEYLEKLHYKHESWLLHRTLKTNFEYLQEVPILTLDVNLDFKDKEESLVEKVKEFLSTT
Sequence of Deoxycytidine kinase (P48769 whole entry): as above

Compound	inhibition [1]	IC [1]	IC50 [2]	Ratio [3]	solubility [4]
O=C(Nc1ccnc(=O)[nH]1)c1ccccc1	inactive	–	–	–	–
CCCn1ccc(N)nc1=O	–	5 mM	12 mM	1.4	–
Nc1ccnc(SCc2ccccc2)n1	–	4 mM	2.8 mM	2.8	–
Nc1ccn(CCCOc2ccccc2)c(=O)n1	–	2.5 mM	2.5 mM	2	–
Nc1ccn(CCOc2ccccc2)c(=O)n1	–	5 mM	6 mM	1.8	–
O=c1nc(NCc2ccccc2)cc[nH]1	inactive	–	–	–	–
CCCCCCCCOc1nccc(N)n1	–	–	1 mM	1.5	250 µM (≈ 55.8 µg/mL)
CC(=O)Nc1cc[nH]c(=O)n1	inactive	–	–	–	–
Nc1cc(NCc2ccccc2)[nH]c(=O)n1	inactive	–	–	–	–
Nc1nc(=O)[nH]cc1-c1ccc(Cl)c(Cl)c1	inactive	–	–	–	–
CC(C)CCn1ccc(N)nc1=O	–	5 mM	5 mM	2	–
Nc1cc(OCc2ccccc2)ncn1	inactive	–	–	–	–
Nc1ccnc(OCc2ccccc2)n1	–	7.5 mM	6 mM	2.4	–
COCCOc1nccc(N)n1	–	5 mM	–	1	–
CCCCCNc1cc[nH]c(=O)n1	inactive	–	–	–	–
Nc1ccn(CCCCc2ccccc2)c(=O)n1	–	–	1 mM	2	1000 µM (≈ 243 µg/mL)
Nc1ccnc(SCCCOc2ccccc2)n1	–	–	2 mM	1.5	1000 µM (≈ 261 µg/mL)

Compound	inhibition [1]	IC [1]	IC50 [2]	Ratio [3]	solubility [4]
Nc1ccnc(Sc2ccc3ccccc3c2)n1	–	–	0.5 mM	2	500 µM (≈ 127 µg/mL)
CS(=O)(=O)c1nc(N)cc(OCc2ccccc2)n1	inactive	–	–	–	–
CCCOc1nccc(N)n1	–	5 mM	–	1	–
CCCCCSc1nccc(N)n1	–	2.6 mM	2.6 mM	2	–
COc1ccc(-c2c[nH]c(=O)nc2N)cc1	inactive	–	–	–	–
Nc1ccnc(SCCCCc2ccccc2)n1	–	–	1 mM	1.5	500 µM (≈ 130 µg/mL)
CSc1nc(N)cc(OCc2ccccc2)n1	inactive	–	–	–	–
Nc1ccn(Cc2ccccc2)c(=O)n1	–	–	12 mM	1.4	2500 µM (≈ 503 µg/mL)
Nc1ccnc(Oc2ccc(Cl)cc2)n1	–	5 mM	5 mM	2	–
CCCCCOc1nccc(N)n1	–	10 mM	7 mM	3.6	–
CCCCNc1cc(N)nc(=O)[nH]1	inactive	–	–	–	–
Nc1ccnc(SCc2ccc(Cl)cc2)n1	–	–	1 mM	2	1000 µM (≈ 252 µg/mL)
Nc1cc(OCc2ccccc2)[nH]c(=O)n1	inactive	–	–	–	–
Nc1cc[nH]c(=O)n1	–	10 mM	–	1	–
Nc1ccn(-c2cccc3ccccc23)c(=O)n1	–	–	1.5 mM	1.4	500 µM (≈ 119 µg/mL)
Oc1nccc(Nc2ccccc2)n1	inactive	–	–	–	–
Nc1cc(Nc2ccccc2)[nH]c(=O)n1	inactive	–	–	–	–
